Experimental data published in ChEMBL document CHEMBL3868583, “6-Aryl substituted 4-(4-cyanomethyl) phenylamino quinazolines as a new class of isoform-selective PI3K-alpha inhibitors” (Eur J Med Chem, 2016).

Key:
[1] = test system: MCF7; experiment: Induction of cell cycle arrest in human MCF7 cells assessed as apoptotic cells at 30 uM after 24 hrs by propidium iodide-staining based FACS analysis (reference value: 8 %); type: functional
Outline: (§1)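 MCF-7 or PC-3 cells treated at indicated concentrations for 24 h, pelleted, PBS-washed, fixed in ice-cold 70% ethanol overnight at 4 °C. RNase 0.2 mg/mL 1 h at 37 °C, propidium iodide 10 µg/mL 30 min dark. 10,000 events (FL2-A vs FL2-W) by flow cytometry; fractions in apoptosis/sub-G1, G1, S, G2-M.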

[2] = test system: MCF7; experiment: Induction of cell cycle arrest in human MCF7 cells assessed as apoptotic cells at 20 uM after 24 hrs by propidium iodide-staining based FACS analysis (reference value: 8 %); type: functional; outline: as §1
[3] = molecular target: Phosphatidylinositol 4,5-bisphosphate 3-kinase catalytic subunit alpha isoform (Homo sapiens, UniProt P42336); settings: MCF7, 30 uM
Sequence of Phosphatidylinositol 4,5-bisphosphate 3-kinase catalytic subunit alpha isoform (P42336 whole entry, canonical isoform): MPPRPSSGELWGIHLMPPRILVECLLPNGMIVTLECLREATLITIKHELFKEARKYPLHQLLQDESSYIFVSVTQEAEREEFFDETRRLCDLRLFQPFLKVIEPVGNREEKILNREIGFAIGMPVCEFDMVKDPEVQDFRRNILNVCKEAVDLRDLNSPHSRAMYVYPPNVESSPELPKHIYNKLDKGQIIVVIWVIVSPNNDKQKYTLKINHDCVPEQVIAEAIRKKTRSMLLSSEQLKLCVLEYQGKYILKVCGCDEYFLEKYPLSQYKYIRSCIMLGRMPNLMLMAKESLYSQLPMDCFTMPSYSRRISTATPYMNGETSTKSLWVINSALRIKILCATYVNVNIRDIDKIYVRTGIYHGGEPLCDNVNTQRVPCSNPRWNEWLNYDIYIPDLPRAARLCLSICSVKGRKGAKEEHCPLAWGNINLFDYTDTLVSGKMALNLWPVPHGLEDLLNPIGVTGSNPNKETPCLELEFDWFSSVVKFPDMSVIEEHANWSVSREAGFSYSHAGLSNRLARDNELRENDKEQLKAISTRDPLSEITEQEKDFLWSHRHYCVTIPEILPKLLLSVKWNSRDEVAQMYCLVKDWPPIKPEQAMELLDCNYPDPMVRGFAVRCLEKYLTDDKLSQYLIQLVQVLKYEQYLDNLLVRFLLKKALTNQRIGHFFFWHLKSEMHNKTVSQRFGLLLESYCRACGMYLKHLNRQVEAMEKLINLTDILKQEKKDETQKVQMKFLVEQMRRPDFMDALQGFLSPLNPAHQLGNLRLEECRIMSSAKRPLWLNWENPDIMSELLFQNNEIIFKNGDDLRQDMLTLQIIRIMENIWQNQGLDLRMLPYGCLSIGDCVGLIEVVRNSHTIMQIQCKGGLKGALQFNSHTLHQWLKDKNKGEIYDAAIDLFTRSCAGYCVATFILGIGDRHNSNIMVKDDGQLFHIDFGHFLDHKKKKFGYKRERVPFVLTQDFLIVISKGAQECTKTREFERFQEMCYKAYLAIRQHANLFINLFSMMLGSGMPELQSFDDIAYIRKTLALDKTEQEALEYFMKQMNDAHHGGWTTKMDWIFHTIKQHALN

[4] = test system: Mus musculus; experiment: Toxicity in Swiss mouse implanted with Swiss mouse EAC cells assessed as body weight at 25 mg/kg, ip administered for 1 to 9 days measured on day 5 (reference value: 26.2 g); type: organism-based, Ehrlich; settings: in vivo
[5] = test system: Mus musculus; experiment: Toxicity in Swiss mouse implanted with Swiss mouse EAT cells assessed as body weight at 25 mg/kg, ip administered for 1 to 9 days measured on day 9 (reference value: 22.8 g); type: organism-based; settings: in vivo
[6] = test system: MCF7; experiment: Induction of cell cycle arrest in human MCF7 cells assessed as accumulation at S phase at 20 uM after 24 hrs by propidium iodide-staining based FACS analysis (reference value: 30 %); type: functional; outline: as §1
[7] = test system: Mus musculus; experiment: Toxicity in Swiss mouse implanted with Swiss mouse EAT cells assessed as body weight at 25 mg/kg, ip administered for 1 to 9 days measured on day 13 (reference value: 24.1 g); type: organism-based; settings: in vivo
[8] = Downregulation of PI3Kdelta expression in human MCF7 cells at 30 uM by Western blot analysis; type: functional, cell-based
Outline: (§2)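 MCF-7 or PC-3 cells (2 × 10^6) treated with compound, lysed (1 × 10^6 cells) in cold NP-40 buffer with protease inhibitors 30 min on ice, 12,000 g 10 min 4 °C. 50 µg protein per lane on SDS-PAGE, PVDF transfer, 5% milk block, primary antibody 2 h, HRP secondary 1 h, ECL on film; β-actin internal control.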

[9] = Downregulation of PI3Kalpha expression in human PC3 cells at 30 uM by Western blot analysis; type: functional, cell-based; settings: PC-3; outline: as §2
[10] = test system: PC-3; experiment: Induction of cell cycle arrest in human PC3 cells assessed as accumulation at G1 phase at 10 uM after 24 hrs by propidium iodide-staining based FACS analysis (reference value: 39 %); type: functional; outline: as §1
[11] = test system: PC-3; experiment: Induction of cell cycle arrest in human PC3 cells assessed as accumulation at G2 phase at 20 uM after 24 hrs by propidium iodide-staining based FACS analysis (reference value: 17 %); type: functional; outline: as §1
[12] = test system: PC-3; experiment: Induction of cell cycle arrest in human PC3 cells assessed as accumulation at S phase at 30 uM after 24 hrs by propidium iodide-staining based FACS analysis (reference value: 44 %); type: functional
Outline: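 PC-3 cells exposed 24 h at indicated concentrations, pelleted, fixed overnight in ice-cold 70% ethanol at 4 °C, RNase 0.2 mg/mL at 37 °C 1 h, propidium iodide 10 µg/mL 30 min in dark; 10,000 events acquired (FL2-A vs FL2-W); DNA histograms modelled for apoptotic (sub-G1), G1, S and G2-M fractions.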

Structure (SMILES)	Activity [1]	Activity [2]	inhibition [3]	Activity [4]	Activity [5]	Activity [6]	Activity [7]	Activity [8]	Activity [9]	Activity [10]	Activity [11]	Activity [12]
N#CCc1ccc(Nc2ncnc3ccc(-c4ccc5[nH]ccc5c4)cc23)cc1	37%	12%	80%	22 g	21 g	42%	21.81 g	30%	–	–	–	–
N#CCc1ccc(Nc2ncnc3ccc(-c4cncc5ccccc45)cc23)cc1	–	–	–	–	–	–	–	–	100%	44%	9%	46%
